21 compounds from ChEMBL document CHEMBL1833953, “Design, synthesis, and evaluation of a novel dual FMS-like tyrosine kinase 3/stem cell factor receptor (FLT3/c-KIT) inhibitor for the treatment of acute myelogenous leukemia” (J Med Chem, 2011) can be followed below.

Series [1] concerns the target T1, Receptor-type tyrosine-protein kinase FLT3 (Homo sapiens, UniProt P36888).
T1 sequence (P36888 whole entry): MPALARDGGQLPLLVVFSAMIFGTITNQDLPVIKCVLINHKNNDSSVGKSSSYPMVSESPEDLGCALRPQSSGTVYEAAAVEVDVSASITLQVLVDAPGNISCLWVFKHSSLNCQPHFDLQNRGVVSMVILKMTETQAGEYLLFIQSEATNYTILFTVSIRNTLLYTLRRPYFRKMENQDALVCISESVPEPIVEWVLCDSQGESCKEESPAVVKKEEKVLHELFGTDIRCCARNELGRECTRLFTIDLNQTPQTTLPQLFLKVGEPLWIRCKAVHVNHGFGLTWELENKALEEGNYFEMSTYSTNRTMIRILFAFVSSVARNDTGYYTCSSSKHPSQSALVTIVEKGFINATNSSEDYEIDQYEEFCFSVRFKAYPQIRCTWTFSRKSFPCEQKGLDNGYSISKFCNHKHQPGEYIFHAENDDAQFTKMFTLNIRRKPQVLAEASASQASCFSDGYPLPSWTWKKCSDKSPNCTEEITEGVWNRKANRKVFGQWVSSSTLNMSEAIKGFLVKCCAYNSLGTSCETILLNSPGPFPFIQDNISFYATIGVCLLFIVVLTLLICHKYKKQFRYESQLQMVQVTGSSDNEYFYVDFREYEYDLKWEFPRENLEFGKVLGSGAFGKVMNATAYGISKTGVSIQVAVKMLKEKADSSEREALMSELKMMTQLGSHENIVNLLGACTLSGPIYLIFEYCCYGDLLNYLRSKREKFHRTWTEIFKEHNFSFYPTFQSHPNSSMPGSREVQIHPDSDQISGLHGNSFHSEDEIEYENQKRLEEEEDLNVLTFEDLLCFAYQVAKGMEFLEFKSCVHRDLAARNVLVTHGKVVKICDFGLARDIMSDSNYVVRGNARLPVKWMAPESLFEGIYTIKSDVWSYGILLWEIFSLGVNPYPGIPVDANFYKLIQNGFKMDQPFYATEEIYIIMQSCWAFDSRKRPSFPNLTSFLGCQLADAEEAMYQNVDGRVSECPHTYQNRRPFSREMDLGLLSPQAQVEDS
Kind of series: Displacement of [33P]ATP from human recombinant FLT3 domain after 20 mins by scintillation counting.

Series [2] can be described thus: Clearance in iv dosed rat. The class given is ADME, organism-based. Conditions: in vivo.
Series [3] concerns the target Mast/stem cell growth factor receptor Kit (Homo sapiens, UniProt P10721). Put plainly: Displacement of [33P]ATP from human recombinant c-KIT domain after 20 mins by scintillation counting. In short, it runs like this: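 Radiometric kinase assay run in 100 mM HEPES pH 7.5 with 10 mM MgCl2, 25 mM NaCl, 0.01% BSA, 1 mM DTT and 0.5 mg/mL polyE4Y. Enzyme was 5 nM c-KIT with 700 μM 33P-ATP; inhibitor was added from DMSO. The reaction was started with ATP/substrate, run 20 min, stopped with 20% TCA/4 mM ATP, filtered, washed with 5% TCA and counted by scintillation.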

Series [4] in a line: Half life in iv dosed rat. Conditions: in vivo. It is filed as ADME, organism-based.
In series [5] the test system is MV4-11. Kind of series: Cytotoxicity against human MV411 cells.
Series [6] concerns the target T2, Aurora kinase A (Homo sapiens, UniProt O14965).
T2 sequence (O14965 whole entry): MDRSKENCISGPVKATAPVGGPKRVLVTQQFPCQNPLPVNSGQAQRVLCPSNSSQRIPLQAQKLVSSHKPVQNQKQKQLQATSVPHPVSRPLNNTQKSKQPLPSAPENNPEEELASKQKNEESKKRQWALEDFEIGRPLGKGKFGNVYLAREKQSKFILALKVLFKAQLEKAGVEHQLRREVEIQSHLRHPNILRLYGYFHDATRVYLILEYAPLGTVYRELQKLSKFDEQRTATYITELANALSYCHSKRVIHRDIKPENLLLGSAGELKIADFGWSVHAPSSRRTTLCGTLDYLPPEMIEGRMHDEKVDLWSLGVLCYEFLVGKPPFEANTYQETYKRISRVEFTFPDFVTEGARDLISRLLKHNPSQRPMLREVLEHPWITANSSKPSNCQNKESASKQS
Kind of series: Inhibition of Aurora A by spectrophotometry.

Series [7] addresses T3, Interleukin-1 receptor-associated kinase 4 (Homo sapiens, UniProt Q9NWZ3).
T3 sequence (Q9NWZ3 whole entry): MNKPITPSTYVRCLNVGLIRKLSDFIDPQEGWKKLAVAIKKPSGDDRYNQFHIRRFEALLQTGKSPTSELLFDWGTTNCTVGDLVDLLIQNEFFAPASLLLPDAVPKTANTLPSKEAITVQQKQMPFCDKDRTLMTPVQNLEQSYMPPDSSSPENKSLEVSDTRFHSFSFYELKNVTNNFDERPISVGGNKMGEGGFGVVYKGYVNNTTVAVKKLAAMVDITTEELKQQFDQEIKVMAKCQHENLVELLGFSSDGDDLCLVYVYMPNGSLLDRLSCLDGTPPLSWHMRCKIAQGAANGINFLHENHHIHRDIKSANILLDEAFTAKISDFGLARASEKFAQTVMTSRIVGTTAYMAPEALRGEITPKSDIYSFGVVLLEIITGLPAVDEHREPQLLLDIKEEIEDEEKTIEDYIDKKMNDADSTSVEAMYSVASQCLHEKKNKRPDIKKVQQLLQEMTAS
Kind of series: Inhibition of IRAK4 by spectrophotometry.

Series [8] concerns the target Tyrosine-protein kinase JAK2 (Homo sapiens, UniProt O60674). Put plainly: Inhibition of JAK2 by spectrophotometry.

Tyrosine-protein kinase JAK2, sequence (O60674 whole entry): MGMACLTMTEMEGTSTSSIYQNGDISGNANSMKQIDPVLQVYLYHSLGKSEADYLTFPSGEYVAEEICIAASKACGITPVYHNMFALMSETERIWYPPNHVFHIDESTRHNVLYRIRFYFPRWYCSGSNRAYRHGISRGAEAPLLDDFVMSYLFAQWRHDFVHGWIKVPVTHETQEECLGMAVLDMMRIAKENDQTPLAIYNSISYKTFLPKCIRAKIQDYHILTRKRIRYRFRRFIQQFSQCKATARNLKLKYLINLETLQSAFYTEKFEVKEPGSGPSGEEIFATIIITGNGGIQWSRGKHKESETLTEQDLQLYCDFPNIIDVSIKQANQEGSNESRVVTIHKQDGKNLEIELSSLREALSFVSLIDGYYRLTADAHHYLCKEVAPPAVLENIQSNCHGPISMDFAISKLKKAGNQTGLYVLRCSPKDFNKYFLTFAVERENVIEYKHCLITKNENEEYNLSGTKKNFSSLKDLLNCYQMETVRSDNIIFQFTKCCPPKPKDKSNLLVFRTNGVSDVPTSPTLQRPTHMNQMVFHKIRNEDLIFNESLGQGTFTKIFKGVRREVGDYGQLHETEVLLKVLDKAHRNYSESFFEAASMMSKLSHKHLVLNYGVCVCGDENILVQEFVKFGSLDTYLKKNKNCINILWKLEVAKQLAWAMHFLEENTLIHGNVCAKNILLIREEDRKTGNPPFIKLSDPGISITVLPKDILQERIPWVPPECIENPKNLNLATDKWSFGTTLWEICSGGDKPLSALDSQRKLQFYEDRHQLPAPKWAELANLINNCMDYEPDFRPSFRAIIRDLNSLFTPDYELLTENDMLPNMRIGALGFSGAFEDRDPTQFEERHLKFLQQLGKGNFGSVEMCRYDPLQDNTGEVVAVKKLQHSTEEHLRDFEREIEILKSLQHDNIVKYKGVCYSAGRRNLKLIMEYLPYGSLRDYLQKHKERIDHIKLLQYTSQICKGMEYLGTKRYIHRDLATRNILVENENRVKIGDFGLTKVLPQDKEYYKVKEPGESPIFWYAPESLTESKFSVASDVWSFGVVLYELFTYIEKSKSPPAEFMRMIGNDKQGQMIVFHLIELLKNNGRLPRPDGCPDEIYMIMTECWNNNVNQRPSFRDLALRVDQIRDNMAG
Mast/stem cell growth factor receptor Kit, sequence (P10721 whole entry, the tested form may be a part): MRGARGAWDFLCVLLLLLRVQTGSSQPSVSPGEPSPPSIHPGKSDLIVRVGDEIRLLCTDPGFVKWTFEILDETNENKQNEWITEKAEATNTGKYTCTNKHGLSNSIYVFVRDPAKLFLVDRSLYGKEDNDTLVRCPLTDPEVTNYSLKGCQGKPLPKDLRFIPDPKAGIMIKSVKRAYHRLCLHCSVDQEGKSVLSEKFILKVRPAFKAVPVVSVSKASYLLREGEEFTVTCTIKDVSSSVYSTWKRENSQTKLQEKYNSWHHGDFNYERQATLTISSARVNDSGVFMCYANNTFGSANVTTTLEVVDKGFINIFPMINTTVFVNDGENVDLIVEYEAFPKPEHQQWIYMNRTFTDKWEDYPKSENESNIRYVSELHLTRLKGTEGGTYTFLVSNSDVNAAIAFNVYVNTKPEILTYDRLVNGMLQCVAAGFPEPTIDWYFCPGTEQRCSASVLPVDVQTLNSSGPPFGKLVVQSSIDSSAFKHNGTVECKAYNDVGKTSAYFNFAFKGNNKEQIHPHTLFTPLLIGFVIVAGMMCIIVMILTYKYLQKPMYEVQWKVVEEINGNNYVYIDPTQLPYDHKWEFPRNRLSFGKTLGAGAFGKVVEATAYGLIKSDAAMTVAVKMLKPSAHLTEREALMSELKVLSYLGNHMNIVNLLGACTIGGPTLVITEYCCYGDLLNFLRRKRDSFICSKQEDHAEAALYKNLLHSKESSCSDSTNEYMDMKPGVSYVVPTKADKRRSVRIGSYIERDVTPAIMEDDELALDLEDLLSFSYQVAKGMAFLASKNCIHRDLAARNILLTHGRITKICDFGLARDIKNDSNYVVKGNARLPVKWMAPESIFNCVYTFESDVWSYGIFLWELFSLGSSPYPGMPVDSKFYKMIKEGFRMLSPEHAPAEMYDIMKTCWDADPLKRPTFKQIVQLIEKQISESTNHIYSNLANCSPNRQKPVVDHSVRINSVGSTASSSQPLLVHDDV

As for `CN1CCC(c2cccc(Nc3nc(N)n(-c4ccccn4)n3)c2)CC1`, the values for the Ki in series [1] and in series [3] were less than 1 nM and less than 50 nM, respectively. For the same compound, the clearance in series [2] came to 174 mL/min/kg. Further, the half-life in series [4] was 2.48 h. Further, the concentration for half-maximal inhibition (IC50) in series [5] was less than 1 nM.

With `CN1CCC(c2ccc(Nc3nc(N)n(-c4ccccn4)n3)cc2)CC1`, in series [2], the clearance came out at 77.1 mL/min/kg. This compound also showed a half-life in series [4] of 2.45 h. Besides, in series [5], inhibition was half-maximal at 0.3 nM (IC50).

For the compound `CC(=O)Nc1cccc(Nc2nc(N)n(-c3ccccn3)n2)c1`, in series [2], the clearance stood at 44.6 mL/min/kg. Moreover, the Ki in series [3] came to 180 nM. This compound had a half-life in series [4] of 2.81 h. In series [5], this compound registered a concentration for half-maximal inhibition (IC50) of 15 nM.

Consider `Nc1nc(Nc2ccc(C(=O)NCCN3CCOCC3)cc2)nn1-c1ccccn1`, for which the clearance in series [2] was 63.9 mL/min/kg. Further, the half-life in series [4] was 1.61 h. Besides, it took 0.9 nM to reach half-maximal inhibition in series [5] (IC50).

For `CC(=O)N1CCC(c2ccc(Nc3nc(N)n(-c4ccccn4)n3)cc2)C1` (stereo not given), the clearance in series [2] stood at 25.1 mL/min/kg. Besides, the Ki in series [3] is less than 50 nM. In series [4], this compound gave a half-life of 1.42 h. This compound also showed an IC50 in series [5] of 1 nM.

`Nc1nc(Nc2cc(N3CCOCC3)ccc2F)nn1-c1ccccn1`: the Ki was 12 nM in series [1]; 37 nM in series [3]; more than 3000 nM in series [6]; 440 nM in series [7]; 590 nM in series [8].

In series [2], `Nc1nc(Nc2ccc(C(O)CCCN3CCOCC3)cc2)nn1-c1ccccn1` (stereo not given) registered a clearance of 17.7 mL/min/kg. Moreover, the Ki in series [3] is less than 50 nM. This compound also showed a half-life in series [4] of 1.03 h. The midpoint of inhibition in series [5], the IC50, lay at 1 nM.

For the compound `COc1ccccc1Nc1nc(N)n(-c2cc(NCCN(C)C)ncn2)n1`, the Ki is 1 nM in series [1]; 270 nM in series [3]; 2100 nM in series [6]; 78 nM in series [7]; more than 4000 nM in series [8].

Turning to `COc1ccc(N2CCOCC2)cc1Nc1nc(N)n(-c2ccccn2)n1`, the inhibition constant Ki in series [1] was 6 nM; in series [3], 60 nM; in series [6] it was more than 4000 nM; in series [7], 160 nM; in series [8] it was more than 4000 nM.

As for `COc1ccc(Nc2nc(N)n(-c3ccccn3)n2)cc1OC`, the Ki was 2.8 nM in series [1]; 9 nM in series [3]; 103 nM in series [6]; 43 nM in series [7]; 67 nM in series [8].

Consider `CN1CCN(c2ccc(Nc3nc(N)n(-c4ccccn4)n3)cc2)CC1`, for which the clearance in series [2] came to 84.4 mL/min/kg. For the same compound, the half-life in series [4] is 2.54 h. The compound also displayed an IC50 in series [5] of 2 nM.

For `Nc1nc(Nc2ccccc2Cl)nn1-c1ccccn1`, the Ki is 18 nM in series [1], 2000 nM in series [6], 1200 nM in series [7] and more than 4000 nM in series [8].

Turning to `CC(=O)Nc1ccc(Nc2nc(N)n(-c3ccccn3)n2)cc1`, the clearance in series [2] was found to be 42.1 mL/min/kg. For the same compound, the Ki in series [3] came to 240 nM. The compound further showed a half-life in series [4] of 1.33 h. The IC50 in series [5] is 18 nM.

`Nc1nc(Nc2ccc(N3CCOCC3)cc2)nn1-c1ccccn1`: the clearance in series [2] was 31.1 mL/min/kg. The compound further had a half-life in series [4] of 2.84 h. In series [5], this compound registered a 50% inhibitory concentration (IC50) of 2 nM.

`Nc1nc(Nc2ccc(OCCCN3CCOCC3)cc2)nn1-c1ccccn1` displayed a clearance in series [2] of 67.2 mL/min/kg. Moreover, the Ki in series [3] was less than 50 nM. Besides, the half-life in series [4] is 0.93 h.

For `COc1ccccc1Nc1nc(N)n(-c2ccccn2)n1`, the inhibitory constant (Ki) in series [1] was 15 nM; in series [3], 12 nM; in series [6], more than 7000 nM; in series [7] it was 420 nM; in series [8], more than 4000 nM.

Regarding `N#Cc1ccc(-n2nc(Nc3ccccc3Cl)nc2N)nc1`, the Ki in series [1] is 15 nM; in series [6], more than 2500 nM; in series [7] it was 36 nM; in series [8], more than 4000 nM.

In series [2], `Nc1nc(Nc2ccc(C(=O)N3CCOCC3)cc2)nn1-c1ccccn1` showed a clearance of 4.4 mL/min/kg. Moreover, the inhibition constant Ki in series [3] came out at 21 nM. The compound further had a half-life in series [4] of 2.22 h. For the same compound, half-maximal inhibition in series [5] (IC50) was put at 2 nM.

Consider `Nc1nc(Nc2ccc([C@H]3CC[C@@H](N4CCOCC4)CC3)cc2)nn1-c1ccccn1`, for which, in series [1], the inhibition constant (Ki) worked out at 5 nM. Moreover, in series [2], the clearance was found to be 77 mL/min/kg. Moreover, the half-life in series [4] was 1.6 h. Also, in series [5], the IC50 came out at 1 nM.

On to `COc1cc(N2CCOCC2)ccc1Nc1nc(N)n(-c2ccc(C#N)cn2)n1`, for which the inhibition constant Ki in series [1] is 22 nM; in series [3], 205 nM; in series [6] it was 2600 nM; in series [7] it was 340 nM; in series [8], more than 4000 nM.

On to `Nc1nc(Nc2cccc(C(=O)N3CCOCC3)c2)nn1-c1ccccn1`, for which, in series [2], the clearance was determined as 16.7 mL/min/kg. In series [3], the inhibition constant Ki came to 10 nM. In series [4], this compound showed a half-life of 2.92 h.

What is called Ki is the equilibrium dissociation constant of an inhibitor or competing ligand from its target. A word on the clearance: it is a measure of how efficiently the substance is removed, as volume per time. The low end stands for inefficient removal, the high end for efficient removal. What is called half-life is the time needed for the level to fall by half in the phase considered. High values mean slow decline, low ones rapid decline. By IC50 is commonly meant the concentration that inhibits the measured activity by half.
